How the values were obtained:
Enterovirus A71 = assay: Antiviral activity against human Enterovirus 71 BrCr infected in human RD cells assessed as reduction of virus induced cytopathic effect incubated for 3 days by MTS assay; type: functional, organism-based; details: Enterovirus A, 72 h
Procedure, shortened: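 Confluent RD cells (EMEM, 10% heat-inactivated FBS) are infected with ~100 CCID50 of EV71 BrCr and treated with a compound dilution series. After 3 days at 37 °C, 5% CO2, residual viability is measured by MTS. EC50 is the concentration giving 50% antiviral effect, from at least 2–3 independent experiments.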

[1] = Cytotoxicity against human RD cells by MTS assay; type: toxicity, cell-based
Procedure, shortened: (§1)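 Treated, uninfected RD or HeLa cells are run alongside the matching enterovirus CPE assays, with viability read by MTS. CC50 is the concentration giving a 50% adverse effect on host cells.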

SARS-CoV-2 = assay: Antiviral activity against SARS-CoV-2 BetaCoV/Belgium/GHB-03021/2020 infected in african green monkey Vero cells assessed as decline in virus induced cytopathogenicity measured after 4 days by argon laser scanning microscopic analysis; type: functional, organism-based; details: Severe acute respiratory syndrome coronavirus 2, BetaCoV/Belgium/GHB-03021/2020, Vero, 96 h
Zika virus = assay: Antiviral activity against ZIKV MR766 infected in african green monkey Vero E6 cells assessed as decline in virus induced cytopathogenicity measured after 5 days by MTS based microscopic analysis; type: functional, organism-based; details: MR766, Vero C1008, 120 h
Procedure, shortened: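 Vero E6 cells (10^4/well) are seeded in MEM with 2% FCS and left to adhere overnight. Cells are then infected with ZIKV MR766 (passaged in C6/36 cells) and given 2-fold serial compound dilutions. After 5 days, CPE is scored by MTS and by microscopy of fixed, stained cells. EC50 is the 50% antiviral effect.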

[2] = Cytotoxicity against african green monkey Vero E6 cells by MTS assay; type: toxicity, cell-based, Vero C1008; details: chlorocebus sabaeus
Procedure, shortened: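 Cytotoxicity is measured on treated, uninfected Vero E6 cells in parallel with the antiviral assays, using a standard MTS assay. CC50 is the concentration causing a 50% adverse effect on host cells.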

[3] = Selectivity index, ratio of CC50 for human RD cells to EC50 for antiviral activity against human Enterovirus 71; type: toxicity; details: read-out: Ratio CC50/EC50
Procedure, shortened: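 SI is calculated as CC50 on uninfected RD cells divided by EC50 in the 3-day EV71 BrCr CPE-reduction MTS assay.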

Coxsackievirus B3 = assay: Antiviral activity against Coxsackievirus B3 infected in african green monkey Vero cells assessed as reduction of virus induced cytopathic effect incubated for 3 days by MTS assay; type: functional, organism-based; details: Enterovirus B, 72 h
Procedure, shortened: (§2)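 Same setup as the EV71 assay: confluent monolayers (Vero A for CVB3; HeLa for CVA21, EV68, HRV-A02, HRV-B14) are infected with virus and treated with a compound dilution series. Incubation is 3 days at 37 °C, 5% CO2, and residual viability is read by MTS. EC50 is the 50% effective concentration, mean of at least 2 independent experiments.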

[4] = Cytotoxicity against african green monkey Vero cells by MTS assay; type: toxicity, cell-based; details: chlorocebus sabaeus
Coxsackievirus A21 = assay: Antiviral activity against Coxsackievirus 21 infected in human HeLa cells assessed as reduction of virus induced cytopathic effect incubated for 3 days by MTS assay; type: functional, organism-based; details: Enterovirus C, 72 h
Procedure, shortened: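 HeLa cells infected with coxsackievirus A21 (~100 CCID50) and treated with a compound dilution series, as in the EV71 set-up. Incubation was 3 days at 37 °C, 5% CO2, with residual viability quantified by MTS. EC50 is the concentration giving 50% antiviral effect. Values are means of ≥2 independent experiments.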

enterovirus D68 = assay: Antiviral activity against Human enterovirus 68 infected in human HeLa cells assessed as reduction of virus induced cytopathic effect incubated for 3 days by MTS assay; type: functional, organism-based; details: Enterovirus D, 72 h; procedure, shortened: as §2
rhinovirus A2 = assay: Antiviral activity against Human rhinovirus 2 infected in human HeLa cells assessed as reduction of virus induced cytopathic effect incubated for 3 days by MTS assay; type: functional, organism-based; details: Rhinovirus A, 72 h; procedure, shortened: as §2
rhinovirus B14 = assay: Antiviral activity against Human rhinovirus 14 infected in human HeLa cells assessed as reduction of virus induced cytopathic effect incubated for 3 days by MTS assay; type: functional, organism-based; details: Rhinovirus B, 72 h; procedure, shortened: as §2
[5] = Cytotoxicity against human HeLa cells by MTS assay; type: toxicity, cell-based; procedure, shortened: as §1

SMILES | EC50 (Enterovirus A71) | CC50 [1] | EC50 (SARS-CoV-2) | EC50 (Zika virus) | CC50 [2] | selectivity ratio [3] | EC50 (Coxsackievirus B3) | CC50 [4] | EC50 (Coxsackievirus A21) | EC50 (enterovirus D68) | EC50 (rhinovirus A2) | EC50 (rhinovirus B14) | CC50 [5]
OC[C@H]1O[C@@H](n2cnc3c(N4CCc5ccccc54)ncnc32)[C@H](O)[C@@H]1O | > 100 µM | > 100 µM | > 100 µM | > 100 µM | > 100 µM | – | – | – | – | – | – | – | –
OC[C@H]1O[C@@H](n2cnc3c(NCc4cccc(Cl)c4)ncnc32)[C@H](O)[C@@H]1O | 0.106 µM | 42.7 µM | > 100 µM | > 100 µM | > 100 µM | 403 | – | – | – | – | – | – | –
CCOC(=O)/C=C/[C@H](C[C@@H]1CCNC1=O)NC(=O)[C@@H](CC(=O)[C@@H](NC(=O)c1cc(C)on1)C(C)C)Cc1ccc(F)cc1 | – | > 1 µM | – | – | – | > 111 | – | – | – | – | – | – | –
OC[C@H]1O[C@@H](n2cnc3c(NCc4ccc(Cl)cc4)ncnc32)[C@H](O)[C@@H]1O | 0.236 µM | > 100 µM | > 100 µM | > 100 µM | > 100 µM | > 424 | – | – | – | – | – | – | –
OC[C@H]1O[C@@H](n2cnc3c(NCc4ccccc4Cl)ncnc32)[C@H](O)[C@@H]1O | 0.117 µM | 28.2 µM | > 100 µM | > 100 µM | > 100 µM | 241 | – | – | – | – | – | – | –
Cc1cccc(CNc2ncnc3c2ncn3[C@@H]2O[C@H](CO)[C@@H](O)[C@H]2O)c1 | 0.094 µM | > 100 µM | > 100 µM | > 100 µM | > 100 µM | > 1060 | > 100 µM | > 100 µM | 36.4 µM | 8.9 µM | > 100 µM | > 100 µM | > 100 µM
C[C@H](NP(=O)(OC[C@H]1O[C@@H](n2cnc3c(NCc4cccc(C(F)(F)F)c4)ncnc32)[C@H](O)[C@@H]1O)Oc1ccccc1)C(=O)OCc1ccccc1 (stereo partly drawn) | 0.017 µM | 9.18 µM | > 100 µM | – | – | 542 | – | – | – | – | – | – | –
CSC[C@H]1O[C@@H](n2cnc3c(N4CCc5ccccc54)ncnc32)[C@H](O)[C@@H]1O | 19 µM | 64.9 µM | > 100 µM | > 100 µM | > 100 µM | 3.4 | – | – | – | – | – | – | –
COC(=O)[C@H](CCSC[C@H]1O[C@@H](n2cnc3c(NCc4cccc(Cl)c4)ncnc32)[C@H](O)[C@@H]1O)NC(=O)C(F)(F)F | 4.5 µM | > 100 µM | > 100 µM | > 100 µM | > 100 µM | > 16.9 | > 100 µM | > 100 µM | 54.6 µM | > 100 µM | > 100 µM | > 100 µM | > 100 µM
CC(Nc1ncnc2c1ncn2[C@@H]1O[C@H](CO)[C@@H](O)[C@H]1O)c1ccccc1Cl (stereo partly drawn) | > 100 µM | > 100 µM | > 100 µM | > 100 µM | > 100 µM | – | – | – | – | – | – | – | –
CSC[C@H]1O[C@@H](n2cnc3c(NC(C)c4ccccc4Cl)ncnc32)[C@H](O)[C@@H]1O (stereo partly drawn) | > 100 µM | > 100 µM | > 100 µM | > 100 µM | > 100 µM | – | – | – | – | – | – | – | –
CSC[C@H]1O[C@@H](n2cnc3c(NCc4cccc(C)c4)ncnc32)[C@H](O)[C@@H]1O | 0.898 µM | > 75 µM | > 100 µM | > 100 µM | > 100 µM | > 83.5 | > 100 µM | > 50 µM | > 100 µM | > 100 µM | > 100 µM | > 100 µM | > 100 µM
C[C@H](NP(=O)(OC[C@H]1O[C@@H](n2ccc3c(NCc4cccc(C(F)(F)F)c4)ncnc32)[C@H](O)[C@@H]1O)Oc1ccccc1)C(=O)OCc1ccccc1 (stereo partly drawn) | 0.6 µM | 42.5 µM | > 100 µM | – | > 100 µM | 70.8 | – | – | – | – | – | – | –
CSC[C@H]1O[C@@H](n2cnc3c(NCc4cccc(C(F)(F)F)c4)ncnc32)[C@H](O)[C@@H]1O | > 20 µM | > 100 µM | > 100 µM | > 100 µM | > 100 µM | – | – | – | – | – | – | – | –
CSC[C@H]1O[C@@H](n2cnc3c(NCc4ccccc4Cl)ncnc32)[C@H](O)[C@@H]1O | 2.61 µM | > 100 µM | > 100 µM | > 100 µM | > 100 µM | > 38.3 | – | – | – | – | – | – | –
CSC[C@H]1O[C@@H](n2cnc3c(NCc4ccc(Cl)cc4)ncnc32)[C@H](O)[C@@H]1O | 8.05 µM | > 100 µM | > 100 µM | > 100 µM | > 100 µM | > 12.1 | – | – | – | – | – | – | –
CSC[C@H]1O[C@@H](n2ccc3c(NCc4cccc(Cl)c4)ncnc32)[C@H](O)[C@@H]1O | > 75 µM | > 100 µM | > 100 µM | > 100 µM | > 100 µM | – | – | – | – | – | – | – | –
CSC[C@H]1O[C@@H](n2cnc3c(NCc4cccc(S(F)(F)(F)(F)F)c4)ncnc32)[C@H](O)[C@@H]1O | 1.85 µM | 23.5 µM | > 100 µM | > 100 µM | 46.4 µM | 12.7 | – | – | – | – | – | – | –
OC[C@H]1O[C@@H](n2cnc3c(NCc4cccc(S(F)(F)(F)(F)F)c4)ncnc32)[C@H](O)[C@@H]1O | 0.102 µM | > 100 µM | > 100 µM | > 100 µM | > 100 µM | > 1280 | > 100 µM | > 100 µM | 31.7 µM | > 100 µM | > 100 µM | > 100 µM | 88.7 µM
CSC[C@H]1O[C@@H](n2cnc3c(NC(C)c4cccc(Cl)c4)ncnc32)[C@H](O)[C@@H]1O (stereo partly drawn) | 4.21 µM | 44.3 µM | > 100 µM | > 100 µM | 50.8 µM | 10.5 | – | – | – | – | – | – | –
C[C@@]1(O)[C@H](O)[C@@H](CO)O[C@H]1n1ccc2c(N)ncnc21 [BETA-2'-C-METHYL-7-DEAZA-ADENOSINE] | – | – | – | 20 µM | > 300 µM | – | – | – | – | – | – | – | –

— ChEMBL document CHEMBL5346868 (Eur J Med Chem, 2023)
